What was measured:
[1] = Half life in C57 Black mouse liver at 10 mg/kg, po; assay type: ADME, organism-based
Outline: (§1)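 Male C57BL/6 mice (n = 3) dosed at 10 mg/kg by IV or oral (PO) route. Dosing solutions were formulated in 10% DMSO, 10% cremaphor and 80% saline. Compound levels were measured in plasma and tissues over time, and values are given as mean ± SEM.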

[2] = Metabolic stability in human hepatocytes assessed as hepatic extraction ratio at 1 uM up to 120 mins by HPLC-MS/MS analysis; assay type: ADME, cell-based, Hepatocyte
Outline: (§2)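 Cryopreserved hepatocytes (human or mouse) added to buffer containing compound at 1 µM; incubated at 37 °C up to 120 min, stopped with acetonitrile containing internal standard. Centrifuged supernatant analysed for parent compound by HPLC-MS/MS; n = 2. Half-life and intrinsic clearance (µL/min/10^6 cells) derived; extraction ratio reported from these.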

[3] = Half life in C57 Black mouse spleen at 10 mg/kg, iv; assay type: ADME, organism-based; outline: as §1
[4] = Tmax in C57 Black mouse kidney at 10 mg/kg, po; assay type: ADME, organism-based; outline: as §1
[5] = Tmax in C57 Black mouse spleen at 10 mg/kg, po; assay type: ADME, organism-based; outline: as §1
[6] = AUCinfinity in C57 Black mouse brain at 10 mg/kg, po; assay type: ADME, organism-based; parameters: route oral, time infinity, dose 10 mg/kg
Outline: (§3)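 Male C57BL/6 mice were given a single 10 mg/kg dose either intravenously or orally. The oral and IV solutions were formulated in 10% DMSO, 10% cremaphor and 80% saline. Concentrations in plasma and in the tissues collected were determined after dosing, with n = 3 per route. Values are given as mean ± SEM.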

[7] = Metabolic stability in mouse hepatocytes assessed as hepatic extraction ratio at 1 uM up to 120 mins by HPLC-MS/MS analysis; assay type: ADME, cell-based, Hepatocyte; outline: as §2
[8] = Tmax in C57 Black mouse brain at 10 mg/kg, po; assay type: ADME, organism-based; outline: as §1
[9] = AUCinfinity in C57 Black mouse plasma at 10 mg/kg, po; assay type: ADME, organism-based; parameters: route oral, time infinity, dose 10 mg/kg; outline: as §3
[10] = AUCall in C57 Black mouse kidney at 10 mg/kg, po; assay type: ADME, organism-based; parameters: dose 10 mg/kg; outline: as §3
[11] = Clearance in C57 Black mouse plasma at 10 mg/kg, iv; assay type: ADME, organism-based; conditions: in vivo; outline: as §3
[12] = Half life in human plasma at 1 uM after 60 to 120 mins by HPLC-MS/MS analysis; assay type: ADME, cell-free; conditions: time 60-120 min
Outline: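 Buffer containing test compound at 1 µM was mixed with human or mouse blood plasma and incubated at 37 °C for 60–120 min. Parent compound remaining gave the plasma half-life and the percentage stable at 2 h.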

[13] = Cmax in C57 Black mouse liver at 10 mg/kg, iv; assay type: ADME, organism-based; parameters: route intravenous, dose 10 mg/kg; outline: as §3
[14] = molecular target: CYP3A4 (Homo sapiens, UniProt P08684); assay: Inhibition of human CYP3A4 using fluorogenic substrate incubated for 60 mins in presence of NADPH by fluorescence assay relative to control; assay type: ADME; conditions: probe fluorogenic substrate
Chain of CYP3A4 (P08684 whole entry): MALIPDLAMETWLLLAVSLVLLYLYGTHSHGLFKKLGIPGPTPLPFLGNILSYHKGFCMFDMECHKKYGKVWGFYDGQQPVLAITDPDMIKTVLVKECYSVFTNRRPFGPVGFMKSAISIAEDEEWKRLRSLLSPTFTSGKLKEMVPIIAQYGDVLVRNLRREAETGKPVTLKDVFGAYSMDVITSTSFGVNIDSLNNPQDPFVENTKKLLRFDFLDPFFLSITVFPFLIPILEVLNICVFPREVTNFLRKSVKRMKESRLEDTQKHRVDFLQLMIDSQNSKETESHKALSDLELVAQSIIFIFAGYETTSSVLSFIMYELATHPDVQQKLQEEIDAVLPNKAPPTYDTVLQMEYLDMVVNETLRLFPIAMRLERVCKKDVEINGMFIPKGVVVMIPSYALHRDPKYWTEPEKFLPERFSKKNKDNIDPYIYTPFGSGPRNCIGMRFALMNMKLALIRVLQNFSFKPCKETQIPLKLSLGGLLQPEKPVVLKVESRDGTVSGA
Outline: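 Baculosomes each expressing a single cDNA-derived human P450 isozyme were incubated with compound at 10 µM, a fluorogenic substrate and NADPH. Incubation was at 37 °C for at least 60 min before fluorescence was read, n = 3.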

[15] = Half life in C57 Black mouse plasma at 10 mg/kg, po; assay type: ADME, organism-based; outline: as §1
[16] = Half life in C57 Black mouse brain at 10 mg/kg, po; assay type: ADME, organism-based; outline: as §3

half-life [1]: 60 min | hepatic extraction ratio at 2 h, 1 µM [2]: 0.98 | half-life [3]: 66 min | Tmax [4]: 15 min | Tmax [5]: 15 min | AUC(0-inf) [6]: 774 ng·h/mL | hepatic extraction ratio at 2 h, 1 µM [7]: 0.48 | Tmax [8]: 15 min | AUC(0-inf) [9]: 523 ng·h/mL | AUC [10]: 1220 ng·h/mL | CL [11]: 68.37 mL/min/kg | half-life at 1 µM [12]: 808 min | Cmax [13]: 1830 ng/mL | inhibition at 1 h [14]: 80.2% | half-life [15]: 45.6 min | half-life [16]: 27.6 min
SMILES: O=C(CCCc1cccs1)N1CCN(c2ccc(C(F)(F)F)cc2)CC1

Reference: ChEMBL document CHEMBL4765370, “Design, synthesis, and biological evaluation of aryl piperazines with potential as antidiabetic agents via the stimulation of glucose uptake and inhibition of NADH:ubiquinone oxidoreductase” (Eur J Med Chem, 2020)
